Sampled rows, rich in hits. Any-hit rate of the full collection: about 1.9%.
LANA-H2A inh: blocks KSHV LANA binding to histone H2A/H2B; cell-free LANA-H2A/H2B peptide, fluorescence polarization; inhibition, % (test concentration not listed); 320,000 tested, 0.6% active; AID 2629; in the data active = inhibition mostly above about 10%, no sharp cut-off; inactive = mostly below about 6.7%
CaV13 FRET inh: Disruptors of the CACNA1D IQ motif to Ca2+-dependent inactivation inhibitor domain association, primary screening, Förster resonance energy transfer in intact living …. HEK cells, CFP/YFP FRET ICDI-IQ, plate reader, 10 min; percent FRET-ratio fall versus neutral wells. inhibition, % at 12.3 µM. AID 743397. 340,000 tested, 0.098% active;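 active = mean replicate inhibition of at least 30% and at least 1% of replicates passing that level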;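 note: 0% = median of the neutral control wells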
Runt-CBFb FRET: inhibitors of human RUNX1 Runt domain binding to CBFb. Q01196+Q13951. AID 1496. Cerulean-Runt/Venus-CBFb FRET ratio 530/480, 1 h. inhibition, % at 20 µM. 220,000 tested, 0.46% active;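 active = inhibition over about 50% at 20 µM in the single-dose screen, limit read from the data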;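 note: 0% = DMSO wells and 100% = excess unlabeled CBFb competitor control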
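Assay system: Cerulean-Runt domain / Medium: Tris 50 mM pH 7.5, KCl, K2SO4, 0.01% BSA / Timing: protein complex preformed 1 h, compound exposure 1 h, room temperature, dark / Measured by: FRET, excitation 422 nm, emission at 530 and 480 nm / Evaluation: loss of energy transfer signal / Control set: 5 µM unlabeled CBFb as full-inhibition high control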
Runt-SMMHC FRET: Runt domain-CBFb-SMMHC interaction inhibition. Q01196+Q13951. Cerulean-Runt/Venus-CBFb-SMMHC FRET ratio 530/480, 1 h. inhibition, % at 20 µM. 220,000 tested, 0.74% active. AID 1434;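 active = mean inhibition across duplicate retests at 20 µM reaching about 50%, limit read from the data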;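 note: 0% = DMSO wells and 100% = wells with excess untagged CBFb-SMMHC; inhibitors lower the FRET ratio by blocking Runt binding to CBFb-SMMHC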
HDAC3 inhib: blocks human histone deacetylase 3; 320,000 tested, 0.15% active; inhibition, % at 8.3 µM; AID 2718; recombinant HDAC3, fluorogenic peptide/trypsin coupled, fluorescence; in the data active = inhibition above about 26%, passing the limit was not always enough
Target sequence (O15379 whole entry, looked up): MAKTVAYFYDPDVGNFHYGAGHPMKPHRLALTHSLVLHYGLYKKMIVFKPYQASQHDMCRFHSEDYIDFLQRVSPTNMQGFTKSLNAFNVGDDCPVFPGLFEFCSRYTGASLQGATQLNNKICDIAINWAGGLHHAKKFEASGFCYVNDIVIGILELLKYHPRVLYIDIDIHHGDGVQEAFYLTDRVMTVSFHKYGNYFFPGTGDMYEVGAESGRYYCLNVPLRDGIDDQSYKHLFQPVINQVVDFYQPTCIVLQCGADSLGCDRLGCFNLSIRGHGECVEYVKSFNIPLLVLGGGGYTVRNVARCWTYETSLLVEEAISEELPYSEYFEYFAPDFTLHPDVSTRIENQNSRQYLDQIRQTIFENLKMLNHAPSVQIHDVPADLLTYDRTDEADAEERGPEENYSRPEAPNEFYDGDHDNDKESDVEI
RanGTP-Imp inh: disruptors of Ran-importin-beta complex formation – biochemical, FRET, CFP-Ran, YFP-importin-beta, homogeneous, primary screen; AID 2216; 300,000 tested, 1.1% active; cell-free CFP-Ran/YFP-importin-beta FRET ratio; inhibition, % (no concentration beside the values);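 active = more than half of the replicate wells show a fall in the fluorescence ratio signal beyond about 16%, limit read from the data, passing the limit was not always enough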;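 note: 0% = DMSO wells and 100% = Ran loaded with GDP instead of GTP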
Starred values were filed as active, the others as inactive; ? = inconclusive; · = no result shown; + = active, no number.

SMILES | LANA-H2A inh | CaV13 FRET inh | Runt-CBFb FRET | Runt-SMMHC FRET | HDAC3 inhib | RanGTP-Imp inh
COc1ccc2ccccc2c1/C=N/NC(=O)c1sc(N)c(C#N)c1C | + | -2.6 | -10.1 | -9.6 | -2.5 | 4.4
CC(=O)C1=CCC(c2ccccc2)N(S(=O)(=O)c2ccccc2C)C1 (stereo not given) | · | -4.8 | · | · | · | ·
COc1ccc(C2(CNC(=O)c3ccco3)CCOCC2)cc1 | 1.4 | · | 0.5 | 7.9 | 1.3 | -2.8
COC(=O)C1=C(C)N(C)C(=O)NC1c1cc2c(cc1[N+](=O)[O-])OCO2 (stereo not given) | 5.0 | -7.0 | -33.0 | -108.2 | 6.6 | -2.5
CCCCCn1c(=NC(=O)c2cccnc2)c(C#N)cc2c(=O)n3cccc(C)c3nc21 | -0.9 | 0.4 | · | · | -50.3 | 143.8*
O=c1cc(CSc2nc3ccccc3c(=O)[nH]2)c2ccc(O)cc2o1 | · | -5.7 | 21.1 | 51.9* | · | 6.5
COc1cc(C(=O)O/N=C2/C=C(C)C(=O)C=C2C)cc(OC)c1OC | 1.7 | -0.8 | 3.2 | -0.9 | 35.0* | ·
CCCC(=O)Nc1ccccc1NC(C)=O | 18.1* | -3.8 | 0.1 | -4.5 | 4.1 | -2.9
Cc1ccc(C(O)P(=O)(OCc2ccccc2)c2ccc(N(C)C)cc2)cc1 (stereo not given) | 10.9* | -3.9 | 0.4 | -1.1 | -11.1 | -1.1
Cc1cccc(NC(=O)CN2C(=O)S/C(=C\c3ccc(-c4cccc(C(=O)O)c4C)o3)C2=O)c1 | 16.4 | -9.3 | 30.6 | 54.4 | 0.9 | 41.4*
Cc1cccc(N2CCN(C(=O)Cn3sc4nc(C)cc(C)c4c3=O)CC2C)c1 (stereo not given) | 0.8 | · | -20.5 | 73.9* | -5.4 | 2.0
Cc1ccc2c(c1)C(c1ccncc1)=NNC(c1cccnc1)=N2 | -21.2 | 5.3 | 0.6 | -4.5 | 0.9 | 5.7
O=C(N/N=C1\CCCc2c1[nH]c1ccc(Cl)cc21)c1ccncc1 | 43.7* | 9.7 | · | · | -3.1 | -4.0
COc1cccc(C(=O)NCCCNc2nc3cc(C)cc(C)c3cc2C#N)c1 | · | -6.8 | · | · | · | ·
Cc1ccc(C2NC(=O)c3c(sc4c3CCN(C)C4)N2)o1 (stereo not given) | -21.5 | -3.4 | 88.0* | 71.7* | -7.4 | 105.7*
COc1ccc(NC(=O)CCc2ccccc2)cc1S(=O)(=O)N1CCOCC1 | 0.0 | -8.0 | · | · | -1.8 | ·
CCNC(=S)Nc1ccc2ncoc2c1 | 31.4* | -1.0 | 6.4 | -0.6 | 2.3 | ?
COc1ccccc1N1CCN(S(=O)(=O)c2c(C)[nH]c(C)c2C(=O)N2CCCC2)CC1 | -5.8 | -7.7 | · | · | -3.5 | 4.1
N#Cc1c(C(F)(F)F)cc(=O)n2c1[nH]c1ccccc12 | -1.0 | 3.5 | · | · | -269.2 | 91.2*
N#CC1=C(N)N(c2ccccc2C#N)C2=C(C(=O)CCC2)C1c1ccsc1 (stereo not given) | 1.4 | -5.5 | 14.8 | 18.1 | 4.1 | 29.6*
CCC(=O)Nc1cccc(C2=NOC3(C2)C[C@@H](C(N)=O)N(C(=O)C(c2ccccc2)c2ccccc2)C3)c1 (stereo not given in full) | 2.8 | -9.3 | -2.7 | -0.4 | ? | 26.3*
COC(=O)c1c(Cl)c2n3ccccc3c(C)c(-c3ccccc3)c-2c1C(=O)OC | · | -5.1 | 0.8 | -7.2 | · | 19.1*
CCn1c(C)cc2c(c1=O)C(c1ccccc1)C(C(=O)OC)=C(N)O2 (stereo not given) | 2.0 | -3.2 | -2.3 | 1.3 | -3.2 | 42.5*
COc1cc(OC)c(OC)cc1/C=C1/C(=O)N=C(N)N1C | 0.6 | -33.2 | -2.0 | -2.1 | 2.9 | -1.1
COc1ccc(/C=C2\C(=O)NCC(=O)N2C)cc1 | 13.9* | -4.2 | · | · | -3.5 | 1.3
SMILES | LANA-H2A inh | CaV13 FRET inh | Runt-CBFb FRET | Runt-SMMHC FRET | HDAC3 inhib | RanGTP-Imp inh
COc1ccc(N2CCN(C(=O)COC(=O)CNC(=O)c3ccccc3)CC2)cc1 | 2.5 | · | · | · | -1.5 | -0.3
COc1ccc(-c2ccc(-c3noc(-c4cccs4)n3)c(OC)n2)cc1 | -0.6 | · | 9.8 | -68.2 | -1.4 | 29.6*
Cc1cnc(C(=O)OCC(=O)Nc2ccccc2[N+](=O)[O-])cn1 | -0.7 | -5.2 | · | · | -2.2 | ·
CC1(c2ccccc2)C(C#N)C(=O)NC(=O)C1C#N (stereo not given) | · | -5.7 | · | · | · | ·
N#Cc1c(-c2cccnc2)c2c([nH]c1=O)-c1ccccc1OC2 | -1.0 | 2.7 | 9.8 | 81.6* | -103.3 | 112.8*
O=C(Nc1ccc(N2CCOCC2)c(Cl)c1)c1ncn[nH]1 | 0.9 | · | 0.3 | 1.6 | -3.4 | 1.1
COc1ccc(NC(=S)NNC(=S)Nc2cccc(C(F)(F)F)c2)cc1 | -1.1 | -1.5 | 23.8 | 6.3 | 27.9* | 6.0
COc1cc(/C=C2\SC(c3ccccc3)=NC2=O)cc(Cl)c1O | · | 0.8 | 44.1 | 68.9* | · | 2.9
CCCN(CCC)Cc1c(C(=O)N/N=C/c2c[nH]c3ccccc23)nnn1-c1nonc1N | 7.1 | -4.2 | · | · | 31.6* | 2.2
COc1ccc(N2C(=O)CSC2c2cccc(F)c2)cc1 (stereo not given) | 8.4* | -4.3 | · | · | 1.9 | 3.3
N#CC1=C(N)Oc2cc(O)ccc2C1c1ccccc1 (stereo not given) | -4.1 | -2.7 | 49.0 | 64.6* | -2.2 | 52.7*
Cc1ccc(-n2c(C)nc3c(cnn3-c3ccc(F)cc3)c2=O)cc1C | 0.9 | -4.9 | -4.3 | -1.9 | 1.3 | -2.5
CCOc1cc(C)nc(N2CCCC(C(=O)NCc3ccccc3F)C2)n1 (stereo not given) | 10.0 | -8.8 | -3.2 | -7.4 | -5.5 | -4.1
Cc1cc(C(=O)CSc2ncnc3ccccc23)c(C)n1C1CC1 | -0.7 | -1.7 | · | · | -12.5 | ·
C[C@H](NC(=O)c1nc[nH]c1C(=O)N[C@@H](Cc1ccccc1)C(=O)OC(C)(C)C)c1ccccc1 | -3.5 | -6.4 | -2.8 | 2.2 | 28.1* | ?
Cc1cccc2nc(CSc3nc4[nH]ncc4c(=O)n3-c3ccccc3Cl)cc(=O)n12 | -0.4 | -4.9 | -3.4 | -1.6 | -2.6 | 0.4
COc1cc(C(=O)N[C@H](C(=O)NC2CCCCCC2)C(C)C)cc(OC)c1OC | 0.3 | · | -1.4 | -1.3 | 10.7 | 1.9
CC(OC(=O)CCN=C1NS(=O)(=O)c2ccccc21)C(=O)N(C)C1CCCCC1 (stereo not given) | -0.4 | -5.5 | · | · | -2.7 | -0.9
CCN1CCc2c(C#N)c(N3CCCCC3)nc(NCc3ccccc3)c2C1 | 3.7 | -4.2 | 17.4 | 23.1 | -5.4 | 1.1
CC(C)C[C@H](NC(=O)c1nc[nH]c1C(=O)NCC(=O)OCc1ccccc1)C(=O)OCc1ccccc1 | 0.0 | -7.3 | · | · | 28.5* | 8.2
Cc1ccc(S(=O)(=O)Cc2ccc(C(=O)N3CCN(Cc4ccccc4)CC3)o2)cc1 | 0.6 | 5.0 | 0.9 | 3.2 | 6.1 | 3.7
COc1ccc(-c2cc3ccc(O)cc3oc2=O)cc1OC | -0.9 | -0.9 | · | · | -1.1 | 106.4*
O=C(c1cc(COc2ccc(F)cc2F)on1)N1CCCC(c2ccccc2)C1 (stereo not given) | · | -6.9 | -1.7 | -4.8 | 8.4 | 4.8
COC(=O)C1=CNC=C(C(=O)OC)C1c1ccccc1Cl | -8.6 | -3.7 | 71.6* | 146.0* | -125.6 | ·
CCOC(=O)c1c(NC(=O)CN2CCCCC2)sc2c1CCN(C(=O)OCC)C2 | -0.8 | -7.6 | -11.9 | -8.9 | -1.2 | 6.1
COc1ccc(NC(=O)CN(C)S(=O)(=O)c2cnc[nH]2)cc1 | 3.4 | -3.2 | · | · | 6.2 | 2.1
Cc1cc(C(=O)N2CCc3ccccc32)ccc1[N+](=O)[O-] | · | -4.6 | · | · | · | ·
